In ChEMBL document CHEMBL1155479, “Highly potent, non-basic 5-HT6 ligands. Site mutagenesis evidence for a second binding mode at 5-HT6 for antagonism” (Bioorg Med Chem Lett, 2010):

target: Cytochrome P450 2D6 (Homo sapiens, UniProt P10635); assay: Inhibition of CYP2D6; format: ADME
Sequence (P10635 whole entry): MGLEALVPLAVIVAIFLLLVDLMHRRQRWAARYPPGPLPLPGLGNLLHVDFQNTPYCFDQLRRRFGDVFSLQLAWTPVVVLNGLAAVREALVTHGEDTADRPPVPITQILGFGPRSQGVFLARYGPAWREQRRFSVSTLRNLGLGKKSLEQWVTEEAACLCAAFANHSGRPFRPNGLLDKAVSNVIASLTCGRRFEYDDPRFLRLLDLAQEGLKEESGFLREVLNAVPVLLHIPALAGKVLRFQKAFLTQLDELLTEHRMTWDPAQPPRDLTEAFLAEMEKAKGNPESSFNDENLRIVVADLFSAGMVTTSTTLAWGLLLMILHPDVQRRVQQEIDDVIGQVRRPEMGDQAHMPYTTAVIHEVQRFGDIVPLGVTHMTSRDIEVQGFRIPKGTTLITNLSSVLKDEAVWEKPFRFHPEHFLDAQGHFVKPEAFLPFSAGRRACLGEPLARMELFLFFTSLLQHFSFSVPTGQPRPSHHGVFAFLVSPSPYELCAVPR

SMILES | IC50 [nM]
N=C(N)NCC1CCCc2cc(S(=O)(=O)c3ccccc3)ccc21 (stereo unspecified) | < 50

target: 5-hydroxytryptamine receptor 6 (Homo sapiens, UniProt P50406); assay: Displacement of [3H]LSD form human recombinant 5HT6 receptor
Sequence (P50406 whole entry): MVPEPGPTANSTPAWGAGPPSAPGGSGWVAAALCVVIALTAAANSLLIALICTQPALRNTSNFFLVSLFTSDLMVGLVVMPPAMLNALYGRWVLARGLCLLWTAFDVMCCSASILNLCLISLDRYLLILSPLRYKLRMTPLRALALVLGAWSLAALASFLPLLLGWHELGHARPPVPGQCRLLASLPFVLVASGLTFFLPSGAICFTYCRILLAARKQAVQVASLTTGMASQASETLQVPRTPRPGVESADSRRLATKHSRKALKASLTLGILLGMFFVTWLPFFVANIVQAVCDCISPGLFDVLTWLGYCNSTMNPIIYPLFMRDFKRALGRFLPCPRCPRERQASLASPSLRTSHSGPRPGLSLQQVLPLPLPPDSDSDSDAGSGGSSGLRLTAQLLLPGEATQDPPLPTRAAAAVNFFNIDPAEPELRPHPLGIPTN
In short: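 Membranes prepared from cells engineered to recombinantly express human 5-HT6 receptors; competitive radioligand binding with [3H]LSD; affinity reported as pKi (−log M).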

SMILES | Ki [nM]
CNC(=O)NC[C@@H]1CCCc2cc(S(=O)(=O)c3cccc(F)c3)ccc21 | 0.398
CN(C)C(=O)NC[C@@H]1CCCc2cc(S(=O)(=O)c3cccc(F)c3)ccc21 | 2.51
CC(=O)NC[C@@H]1CCCc2cc(S(=O)(=O)c3ccccc3)cc(F)c21 | 0.316
CN(C)S(=O)(=O)NC[C@@H]1CCCc2cc(S(=O)(=O)c3cccc(F)c3)ccc21 | 2
O=S(=O)(c1cccc(F)c1)c1ccc2c(c1)CCC[C@H]2CNS(=O)(=O)C(F)(F)F | 31.6
N=C(N)NC(=O)C[C@@H]1CCCc2cc(S(=O)(=O)c3cccc(F)c3)ccc21 | 0.631
CC(C)(O)C(=O)NC[C@@H]1CCCc2cc(S(=O)(=O)c3cccc(F)c3)ccc21 | 2
CS(=O)(=O)NC[C@@H]1CCCc2cc(S(=O)(=O)c3cccc(F)c3)ccc21 | 0.2
CN(C[C@@H]1CCCc2cc(S(=O)(=O)c3cccc(F)c3)ccc21)S(C)(=O)=O | 0.398
CC(=O)NC[C@@H]1CCCc2cc(S(=O)(=O)c3cccc(F)c3)ccc21 | 0.126
CN(C)CC(=O)NC[C@@H]1CCCc2cc(S(=O)(=O)c3cccc(F)c3)ccc21 | 0.398
O=C1CN(C[C@@H]2CCCc3cc(S(=O)(=O)c4cccc(F)c4)ccc32)CCN1 | 6.31
O=S(=O)(c1cccc(F)c1)c1cc(F)c2c(c1)CCC[C@H]2CNCCO | 0.158
COCC(=O)NC[C@@H]1CCCc2cc(S(=O)(=O)c3cccc(F)c3)ccc21 | 0.794
CC(C)(C)C(=O)NC[C@@H]1CCCc2cc(S(=O)(=O)c3cccc(F)c3)ccc21 | 3.98
NC(=O)NC[C@@H]1CCCc2cc(S(=O)(=O)c3cccc(F)c3)cc(F)c21 | 0.2
O=C(CO)NC[C@@H]1CCCc2cc(S(=O)(=O)c3cccc(F)c3)cc(F)c21 | 0.251
NS(=O)(=O)NC[C@@H]1CCCc2cc(S(=O)(=O)c3cccc(F)c3)ccc21 | 0.126
NC[C@@H]1CCCc2cc(S(=O)(=O)c3cncs3)ccc21 | 0.794
NC[C@@H]1CCCc2cc(S(=O)(=O)c3c[nH]c4ccccc34)ccc21 | 0.0501

SMILES | Ki [nM]
COC(=O)NC[C@@H]1CCCc2cc(S(=O)(=O)c3cccc(F)c3)ccc21 | 1.58
CC(=O)N(C)C[C@@H]1CCCc2cc(S(=O)(=O)c3cccc(F)c3)ccc21 | 1.58
CNC(=O)CNC[C@@H]1CCCc2cc(S(=O)(=O)c3cccc(F)c3)ccc21 | 1
O=S(=O)(c1cccc(F)c1)c1ccc2c(c1)CCC[C@H]2CNCCO | 0.126
COCCNC[C@@H]1CCCc2cc(S(=O)(=O)c3cccc(F)c3)ccc21 | 0.251
CNCC1CCCc2cc(S(=O)(=O)c3ccccc3)ccc21 (stereo unspecified) | 0.316
O=S(=O)(c1ccccc1)c1ccc2c(c1)CCCC2CNc1ncccn1 (stereo unspecified) | 25.1
CS(=O)(=O)c1cccc(S(=O)(=O)c2ccc3c(c2)CCC[C@H]3CN)c1 | 3.98
O=C(CO)NC[C@@H]1CCCc2cc(S(=O)(=O)c3cccc(F)c3)ccc21 | 0.1
N#Cc1cccc(S(=O)(=O)c2ccc3c(c2)CCC[C@H]3CN)c1 | 0.501
NC[C@@H]1CCCc2cc(S(=O)(=O)c3cc[nH]c3)ccc21 | 0.316
O=C(NC[C@@H]1CCCc2cc(S(=O)(=O)c3cccc(F)c3)ccc21)c1ncc[nH]1 | 15.8
CN(C)CC1CCCc2cc(S(=O)(=O)c3ccccc3)ccc21 (stereo unspecified) | 0.0631
CNCC(=O)NC[C@@H]1CCCc2cc(S(=O)(=O)c3cccc(F)c3)ccc21 | 0.158
CNC[C@@H]1CCCc2cc(S(=O)(=O)c3cc[nH]c3)ccc21 | 0.158
Cn1ccc(S(=O)(=O)c2ccc3c(c2)CCC[C@H]3CN)c1 | 7.94
NC[C@@H]1CCCc2cc(S(=O)(=O)c3cn[nH]c3)ccc21 | 2
O=C(NC[C@@H]1CCCc2cc(S(=O)(=O)c3cccc(F)c3)ccc21)[C@H]1CCCN1 | 0.631
O=S(=O)(c1cccc(F)c1)c1ccc2c(c1)CCC[C@H]2CN1CC(O)C1 | 0.1
CN(C[C@@H]1CCCc2cc(S(=O)(=O)c3cccc(F)c3)ccc21)C(N)=O | 39.8

SMILES | Ki [nM]
O=S(=O)(c1cccc(F)c1)c1ccc2c(c1)CCC[C@H]2CN1CCCS1(=O)=O | 31.6
N=C(N)NCC1CCCc2cc(S(=O)(=O)c3ccccc3)ccc21 (stereo unspecified) | 0.158
CC(=N)NCC1CCCc2cc(S(=O)(=O)c3ccccc3)ccc21 (stereo unspecified) | 0.631
O=C1CN=C(NC[C@@H]2CCCc3cc(S(=O)(=O)c4cccc(F)c4)ccc32)N1 | 0.1
O=C(NC[C@@H]1CCCc2cc(S(=O)(=O)c3cccc(F)c3)ccc21)c1ccc[nH]1 | 5.01
NC[C@@H]1CCCc2cc(S(=O)(=O)c3cc(F)cc4[nH]cnc34)ccc21 | 5.01
NC(=O)CNC[C@@H]1CCCc2cc(S(=O)(=O)c3cccc(F)c3)ccc21 | 0.1
CN(CC(N)=O)C[C@@H]1CCCc2cc(S(=O)(=O)c3cccc(F)c3)ccc21 | 1.26
NC[C@@H]1CCCc2cc(S(=O)(=O)c3ccccc3)ccc21 | 0.158
NC[C@@H]1CCCc2cc(S(=O)(=O)c3cccc(O)c3)ccc21 | 0.251
COc1cccc(S(=O)(=O)c2ccc3c(c2)CCC[C@H]3CN)c1 | 0.398
NC[C@@H]1CCCc2cc(S(=O)(=O)c3cccc(F)c3)ccc21 | 0.0794
O=S(=O)(O)CCCNC[C@@H]1CCCc2cc(S(=O)(=O)c3cccc(F)c3)ccc21 | 1.26
NCC(=O)NC[C@@H]1CCCc2cc(S(=O)(=O)c3cccc(F)c3)ccc21 | 0.316
NC[C@@H]1CCCc2cc(S(=O)(=O)Cc3ccccc3)ccc21 | 158
NC[C@@H]1CCCc2cc(S(=O)(=O)C3CCCCC3)ccc21 | > 1000
CN(C[C@@H]1CCCc2cc(S(=O)(=O)c3cccc(F)c3)ccc21)S(N)(=O)=O | 3.98
CNS(=O)(=O)NC[C@@H]1CCCc2cc(S(=O)(=O)c3cccc(F)c3)ccc21 | 1
NC(=O)NC[C@@H]1CCCc2cc(S(=O)(=O)c3cccc(F)c3)ccc21 [LANDIPIRDINE] | 0.2

tested on: not listed separately; assay: Inhibition of CYP450; format: ADME

SMILES | IC50 [nM]
CC(=O)NC[C@@H]1CCCc2cc(S(=O)(=O)c3ccccc3)cc(F)c21 | > 15000
